Source: PubChem
ERp5 inh = ERp5 (human) disulfide isomerase inhibition; AID 651711; ERp5 insulin aggregation, absorbance 650 nm, 90 min; inhibition, % at 9.99 µM; 350,000 tested, 0.05% active; Q15084;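 active means mean replicate inhibition above about 25%, with every replicate also reaching it, limit read from the data, passing the limit was not always enough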
S100A4 inh HTS = S100A4-myosin IIA interaction inhibition | P26447 | inhibition, % at 10.7 µM | 360,000 tested, 0.14% active | S100A4/TAMRA-MyoIIA peptide fluorescence polarization;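 active means mean inhibition of at least 70% across replicates, with every replicate also reaching that level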
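incubation = readout 5 min after mixing, signal stable up to 60 min | system = S100A4 monomer protein | buffer or medium = HEPES pH 7.2 with CaCl2, KCl, NaCl, DTT, Triton | benchmarks = neutral control DMSO, positive control TFP | also added = fluorescent myosin IIA peptide, 5 nM | compound dosing = one concentration per compound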
ERAP1 HTS inh = ERAP1 (human) enzyme inhibition | 340,000 tested, 0.15% active | inhibition, % at 10.7 µM | recombinant ERAP1, Leu-AMC fluorescence, 60 min | Q9NZ08;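 active means mean replicate inhibition of at least 30%, or all replicates individually reaching that 30% level; inactive means mean below 30% and not every replicate reaching it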
Target sequence (Q9NZ08 whole entry, looked up): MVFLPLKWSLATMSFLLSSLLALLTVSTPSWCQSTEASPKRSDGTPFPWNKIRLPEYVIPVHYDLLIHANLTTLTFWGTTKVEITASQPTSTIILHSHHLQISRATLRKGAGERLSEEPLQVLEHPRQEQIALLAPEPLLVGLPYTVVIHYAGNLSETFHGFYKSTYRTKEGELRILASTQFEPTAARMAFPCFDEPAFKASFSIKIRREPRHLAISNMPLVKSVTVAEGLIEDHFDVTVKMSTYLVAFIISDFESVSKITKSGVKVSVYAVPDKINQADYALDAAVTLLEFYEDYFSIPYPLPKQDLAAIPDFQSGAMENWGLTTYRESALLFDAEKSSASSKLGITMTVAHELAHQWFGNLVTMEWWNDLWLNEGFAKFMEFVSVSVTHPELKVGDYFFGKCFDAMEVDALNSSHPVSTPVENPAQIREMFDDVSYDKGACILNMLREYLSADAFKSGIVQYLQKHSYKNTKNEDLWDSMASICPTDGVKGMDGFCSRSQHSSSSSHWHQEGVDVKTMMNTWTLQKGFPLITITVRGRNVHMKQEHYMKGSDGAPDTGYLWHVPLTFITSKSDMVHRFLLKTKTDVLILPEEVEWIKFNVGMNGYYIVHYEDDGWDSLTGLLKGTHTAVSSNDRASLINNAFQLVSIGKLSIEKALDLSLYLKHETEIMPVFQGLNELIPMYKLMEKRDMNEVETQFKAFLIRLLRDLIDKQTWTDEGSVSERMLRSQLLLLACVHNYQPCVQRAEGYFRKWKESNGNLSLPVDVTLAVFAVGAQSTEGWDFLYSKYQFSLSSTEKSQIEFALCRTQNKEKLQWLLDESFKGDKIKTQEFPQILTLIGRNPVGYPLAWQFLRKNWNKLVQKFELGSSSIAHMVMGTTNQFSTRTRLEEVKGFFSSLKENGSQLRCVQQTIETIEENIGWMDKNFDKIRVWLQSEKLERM
PDI turbidity = inhibitors of human protein disulfide isomerase; P07237; PDI insulin aggregation turbidity, A650, 90 min; inhibition, % at 10 µM; 350,000 tested, 0.052% active; AID 588391;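 active means mean inhibition across replicates of 30% or more, whatever share of single replicates reach that level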
FGF22 binding = binders of recombinant human FGF22 by thermal shift | Q9HCT0 | SYPRO orange fluorescence; percent of sucrose octasulfate shift, DMSO zero | activity (Tm shift, normalised), % at 9.99 µM | 340,000 tested, 1.5% active | AID 651658;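 active means mean Tm shift, scaled 0 neutral to 100 positive control, at about 1.3% or above, every replicate too, limit read from the data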
Each line names hits and unclear results; the compound was inactive in the other large screens. This excerpt belongs to a sample that is enriched for hits.

Cc1cc(C)c(C(=O)COC(=O)c2cccnc2Cl)c(C)c1	FGF22 binding 43.5
CC(C)Cc1nnc(NC(=O)Cc2cccs2)s1	FGF22 binding 43
N#CC1=C(SCC(=O)NC23CC4CC(CC(C4)C2)C3)NC(=O)C(C#N)C12CCCCC2 (configuration not stated)	FGF22 binding 1.9
COc1ccc(-c2nc(S(=O)(=O)c3ccccc3)c(N3CCN(C)CC3)o2)cc1	FGF22 binding 46
CCC(=O)N1CCN(c2ccc(NC(=O)c3cccs3)cc2)CC1	none (no result: ERp5 inh, S100A4 inh HTS, ERAP1 HTS inh, FGF22 binding)
COc1ccc(C(=O)NCCN2CCOCC2)c(OC)c1	FGF22 binding 44
CCN(C[C@H]1[C@H](c2ccccc2)[C@H](CO)N1C(C)=O)C(=O)c1ccccn1	S100A4 inh HTS 104 (no result: PDI turbidity)
COCCn1c(CCC(=O)O)ccc1-c1cccs1	none
Cc1ccc(NC(=O)Cn2cnc3ccccc32)cc1C	FGF22 binding 43
CN1CCn2cnc(C(=O)N[C@@H](Cc3ccccc3)C(=O)OC(C)(C)C)c2C1=O	FGF22 binding 44
COc1ccc(/C=C2/SC(=O)N(CC(=O)Nc3cc(C)on3)C2=O)cc1OC	none
C[C@@H]1CCCCO[C@@H](CN(C)S(=O)(=O)c2ccc(Cl)cc2)[C@@H](C)CN([C@H](C)CO)C(=O)c2cc(NC(=O)c3ccncc3)ccc2O1	none (no result: PDI turbidity)
O=C1CCCCCN1C(=O)c1ccccc1	FGF22 binding 43
COc1ccc(C(CC(=O)Nc2ncccc2C)N2Cc3ccccc3C2=O)cc1OC (configuration not stated)	none
CCN1C[C@@H](C)[C@H](OC)CN(C)C(=O)c2ccc(NC(=O)c3ccno3)cc2OC[C@H]1C	none (no result: PDI turbidity)
O=C(NC1=NCCS1)c1cc(-c2ccc(-c3ccccc3)cc2)nc2ccccc12	FGF22 binding 43.2
CC(Cl)c1cc(-c2ncc(C(F)(F)F)cc2Cl)no1 (configuration not stated)	FGF22 binding 44
Cc1cc(C)c(OCC(=O)Nc2ccccc2N2CCOCC2)c(C)c1	none (no result: ERp5 inh, S100A4 inh HTS, ERAP1 HTS inh, FGF22 binding)
Cc1ccc(C)c2[nH]c(=O)c(CN(Cc3ccco3)C(=S)NCC3CCCO3)cc12 (configuration not stated)	FGF22 binding 43.1
CC1(C(=O)NS(=O)(=O)c2ccccc2Cl)CCN1C(=O)CC(c1ccccc1)c1ccccc1 (configuration not stated)	none
CN(Cc1cnccn1)Cc1nc(Cc2ccccc2F)no1	none
Fc1cccc(Cc2c(-c3cccc(Br)c3)nc3ccc(Cl)cn23)c1	none (no result: PDI turbidity)
Cc1ccccc1Cn1cnc2ccccc2c1=O	none
Cc1ccc(S(=O)(=O)N(C)C[C@@H]2Oc3ccc(NC(=O)Nc4ccc(C(F)(F)F)cc4)cc3C(=O)N([C@@H](C)CO)C[C@@H]2C)cc1	FGF22 binding 2.8 (no result: PDI turbidity)
COc1ccc(Sc2nc(-c3ccccc3)ncc2C(=O)O)cc1	none
O=C1CCc2cc(S(=O)(=O)NCc3ccccc3Cl)cc3c2N1CC3	ERp5 inh 29
CC(C)C(C)NC(=O)COc1ccc([N+](=O)[O-])cc1Cl (configuration not stated)	none
CCCN(C)C[C@@H]1Oc2cc(-c3ccncc3)ccc2S(=O)(=O)N([C@@H](C)CO)C[C@@H]1C	none (no result: PDI turbidity)
COc1ccc(NC(=O)c2oc3ccccc3c2CSC)cn1	none
O=C(Nc1cccc(N2C(=O)C=CC2=O)c1)c1cccs1	ERAP1 HTS inh 33
CN(C)C(=O)c1ccc(NC(=O)COC(=O)/C=C/c2cccs2)cc1	none (no result: FGF22 binding)
O=S(=O)(NCc1ccccn1)c1cc(Cl)ccc1Cl	none
COc1ccc(NS(=O)(=O)c2ccc3c(c2)[C@H]2C=CC[C@H]2[C@@H](c2ccc(C(=O)O)cc2)N3)cc1	ERAP1 HTS inh 32 (no result: FGF22 binding)
S=C(NCc1ccccn1)Nc1ccccc1	FGF22 binding 44
O=c1[nH]c(SCc2ccccc2)nc2c1sc1ccccc12	FGF22 binding 44
COc1cc(C(=O)NCC2CCCO2)cc(Br)c1OCc1ccccc1 (configuration not stated)	none
CN1CCn2cnc(C(=O)NCc3ccc(CNC(=O)OC(C)(C)C)cc3)c2C1=O	none (no result: PDI turbidity)
CCC(C)N(C(=O)CSc1ccc(NC(C)=O)cc1)C1CCS(=O)(=O)C1 (configuration not stated)	FGF22 binding 43
O=C1NC2(CCCCC2)C(=O)N1Cc1cccc(C(F)(F)F)c1	FGF22 binding 43
C[C@@H]1CCCCO[C@H](CN(C)C(=O)Nc2ccc3c(c2)OCO3)[C@H](C)CN([C@@H](C)CO)C(=O)c2cc(NC(=O)c3ccccc3)ccc2O1	none (no result: PDI turbidity)
C[C@@H]1CN([C@H](C)CO)C(=O)c2cc(NC(=O)Nc3ccc(F)cc3)ccc2O[C@@H]1CN(C)Cc1ccc(-c2ccccc2)cc1	none (no result: PDI turbidity)
CO[C@@H]1CN(C)C(=O)c2cc(NS(C)(=O)=O)ccc2OC[C@H](C)N(C(=O)C2CCCC2)C[C@H]1C	none (no result: PDI turbidity)
CC(C)C(OC(=O)c1cc2occc2n1C)C(=O)NCc1ccc2c(c1)OCO2 (configuration not stated)	none
COc1ccc(S(=O)(=O)N(C)C[C@H]2OCCCC[C@@H](C)Oc3ccc(NC(=O)Nc4cccc5ccccc45)cc3C(=O)N([C@@H](C)CO)C[C@@H]2C)cc1	FGF22 binding 1.3 (no result: PDI turbidity)
CCOC(=O)c1c(CN2CCN(CCO)CC2)n(-c2ccccc2)c2cc(Br)c(O)cc12	PDI turbidity 58.3
O=c1[nH]c(CSc2nnnn2-c2ccccc2)nc2ccccc12	FGF22 binding 43
O=C(c1ccccc1)N1CC2(C1)[C@H](c1ccccc1)[C@@H](CO)N2Cc1ccccn1	S100A4 inh HTS 107 (no result: PDI turbidity)
O=C(O)C1C=CC(C(=O)O)c2ccccc21 (configuration not stated)	FGF22 binding 43.8
Cc1cccc(-n2nc(CC#N)c(C#N)c2N)c1	FGF22 binding 43.6
Cn1c(C2=C(O)CN(c3ccccc3)C2=N)nc2ccccc21	FGF22 binding 44
COc1ccc(CSc2nc(O)cc(=O)n2CC(C)C)cc1F	none
N[C@@H]1CC[C@@H](CCn2cc(-c3cccc(F)c3)nn2)O[C@H]1CO	none (no result: PDI turbidity)
CC(C)C#Cc1ccc([C@@H]2[C@@H](CO)N3C(=O)CN(C(=O)C4CCCCC4)C[C@H]23)cc1	none (no result: PDI turbidity)
O=C(NC(=S)Nc1ccc(Br)c(Cl)c1)C1CC1	none
C[C@H]1COC[C@@H](C/C=C/c2ccccc2)N1c1ccccc1	FGF22 binding 43
COCC(=O)N(C)C[C@H]1N[C@@](C)(C(=O)OC)[C@H]2C(=O)N(Cc3ccccc3)C(=O)[C@@H]12	FGF22 binding 43
Cc1ccc(S(=O)(=O)Nc2ccc3c(c2)C(=O)N([C@H](C)CO)C[C@@H](C)[C@H](CN(C)S(=O)(=O)c2ccccc2)OCCCC[C@H](C)O3)cc1	none (no result: PDI turbidity, FGF22 binding)
COc1ccccc1C(=O)Nc1ccc(-c2nnn(CC(=O)N3CCOCC3)n2)cc1	FGF22 binding 43.8
COC(=O)[C@@H]1CCCN1C(=O)CCc1nnc(CCc2c[nH]c3ccccc23)o1	none
NCCNC(=O)c1c(O)c2cccc3c2n(c1=O)CCC3	ERAP1 HTS inh 31
CN1C(=O)c2cc(NC(=O)c3cccc(F)c3)ccc2OC[C@H]2O[C@@H](CC(=O)NCc3ccccc3Cl)CC[C@H]21	FGF22 binding 1.6 (no result: PDI turbidity)
